Activity calls are given as the source filed them. The calls are words filed in the database; no cut-off is given here.
Assays:
[1] = system: Protein cereblon/Epidermal growth factor receptor (Homo sapiens), P00533+Q96SW2 [L858R,T790M]; test: Protac activity at CRBN/EGFR L858R/T790M mutant in human NCI-H1975 cells assessed as induction of EGFR degradation measured after 16 hrs by Western blot assay; type: cell-based
Procedure, shortened: (§1)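 Cells seeded at 1-3X10^5/well and treated one day later with compounds at the concentrations and times given. Lysed in RIPA buffer with protease inhibitors. 15 µg protein run on 8% SDS-PAGE, transferred to nitrocellulose, probed for EGFR or phospho-EGFR, ECL detection. Lung lines kept in RPMI 1640 with 10% fetal calf serum, 37 °C, 5% CO2. DC50 is an estimated value. Repeated more than 3 times.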

HEK-293T = test: Cytotoxicity against human HEK293T cells assessed as inhibition of cell growth measured after 72 hrs by CCK-8 assay; type: cell-based
Procedure, shortened: (§2)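 Cells seeded at 3000 cells/well in 96-well plates and treated with graded compound concentrations one day later for 72 h. CCK-8 was added for 1–4 h and absorbance read at 450 nm. Lung cancer lines were kept in RPMI 1640 with 10% fetal calf serum at 37 °C and 5% CO₂.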

[2] = system: Protein cereblon/Epidermal growth factor receptor (Homo sapiens), P00533+Q96SW2 [L858R,T790M]; test: Protac activity at CRBN/EGFR L858R/T790M mutant in human NCI-H1975 cells assessed as increase in cell doubling time at 100 to 300 nM measured after 4 days by […] staining based fluorescence assay; details: dose 100-300 nM, time 4.0 day
[3] = target: T1, Protein cereblon/Epidermal growth factor receptor (Homo sapiens, UniProt P00533+Q96SW2); test: Protac activity at CRBN/EGFR in human PC-9 cells assessed as induction of EGFR degradation by Western blot assay; type: cell-based
[4] = system: Protein cereblon/Epidermal growth factor receptor (Homo sapiens), P00533+Q96SW2 [UNDEFINED MUTATION]; test: Protac activity at CRBN/EGFR exon19 deletion/T790M mutant in human PC-9 cells transfected with BRCA1 assessed as induction of EGFR degradation at 1 to 1000 nM measured after 16 hrs by Western blot assay; type: cell-based; details: dose 1-1000 nM; procedure, shortened: as §1
[5] = system: Protein cereblon/Epidermal growth factor receptor (Homo sapiens), P00533+Q96SW2 [L858R,T790M]; test: Protac activity at CRBN/EGFR L858R/T790M mutant in human NCI-H1975 cells assessed as induction of EGFR degradation at 300 nM incubated for 24 hrs followed by compound washout and measured 72 hrs after drug removal by Western blot assay; type: cell-based
Procedure, shortened: (§3)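 H1975 cells were treated with 300 nM PROTAC for 24 h. Medium was removed, cells were washed 3 times with PBS, and fresh RPMI 1640 with 10% fetal calf serum was added. Cells were harvested at time points up to 72 h after drug removal, and total EGFR was measured by Western blot.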

[6] = target: T1, Protein cereblon/Epidermal growth factor receptor; test: Protac activity at CRBN/EGFR in human PB1 cells assessed as induction of EGFR degradation by Western blot assay; type: cell-based
NCI-H1975 [7] = test: Antimigratory activity in human NCI-H1975 cells expressing EGFR L858R/T790M mutant at 500 nM measured after 24 hrs by wound healing assay; type: functional, cell-based
Procedure, shortened: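 H1975 cells seeded in 24-well plates, scratched at confluence with a pipette tip 24 h later and washed three times with PBS. Then incubated with degrader at 300 or 500 nM. Six photos per well taken at set time points, and the uncovered wound area quantified.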

[8] = Antiproliferative activity against human PB1 cells assessed as inhibition of cell growth measured after 72 hrs by CCK-8 assay; type: functional, cell-based; details: PB1, 72 h; procedure, shortened: as §2
NCI-H1975 [9] = test: Cell cycle arrest in human NCI-H1975 cells expressing EGFR L858R/T790M mutant assessed as increase of cell population in G0/G1 phase at […] measured after 48 hrs by RNaseA/propidium iodide staining based flow cytometry; type: functional; details: dose lower 0.03 nM
Procedure, shortened: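 H1975 cells (1 × 10⁵/well, 6-well plates) treated one day after seeding at the indicated concentrations for 48 h. Washed in cold PBS, fixed in cold ethanol at −20 °C for over 24 h, then stained with PI/RNase for 30 min at 37 °C in the dark. Phase distribution measured by flow cytometry.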

NCI-H1975 [10] = test: Antiproliferative activity against human NCI-H1975 cells assessed as inhibition of cell growth measured after 72 hrs by CCK-8 assay; type: functional, cell-based; details: NCI-H1975, 72 h; procedure, shortened: as §2
BaF3 = test: Antiproliferative activity against mouse BaF3 cells assessed as inhibition of cell growth measured after 72 hrs by CCK-8 assay; type: functional, cell-based; details: BaF3, 72 h; procedure, shortened: as §2
[11] = system: Epidermal growth factor receptor (Homo sapiens), P00533 [L858R,T790M]; test: Inhibition of EGFR L858R/T790M mutant phosphorylation in human NCI-H1975 cells at 1 to 100 nM measured after 16 hrs by Western blot assay; type: cell-based; details: dose 1-100 nM; procedure, shortened: as §1
NCI-H1975 [12] = test: Induction of apoptosis in human NCI-H1975 cells expressing EGFR L858R/T790M mutant assessed as decrease in number of viable cells measured after 72 hrs by Annexin-V/FITC staining based flow cytometry method; type: functional, cell-based
Procedure, shortened: (§4)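 H1975 cells (8 × 10⁴/well, 12-well plates) treated one day after seeding at graded concentrations for 72 h. Collected, stained with Annexin V-FITC, and apoptosis measured by flow cytometry.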

HCC827 = test: Antiproliferative activity against human HCC827 cells assessed as inhibition of cell growth measured after 72 hrs by CCK-8 assay; type: functional, cell-based; details: HCC827, 72 h; procedure, shortened: as §2
[13] = system: Protein cereblon/Epidermal growth factor receptor (Homo sapiens), P00533+Q96SW2 [L858R,T790M]; test: Protac activity at CRBN/EGFR L858R/T790M mutant in human NCI-H1975 cells assessed as induction of EGFR degradation measured after 48 hrs by Western blot assay; type: cell-based; details: dose 30-500 nM; procedure, shortened: as §1
[14] = system: Protein cereblon/Epidermal growth factor receptor (Homo sapiens), P00533+Q96SW2 [L858R,T790M]; test: Protac activity at CRBN/EGFR L858R/T790M mutant in human NCI-H1975 cells assessed as increase in ratio of LC3B2 to LC3B1 at 30 to 300 nM preincubated for 2 hrs in presence of Rapamycin and measured after 16 hrs by Western blot assay; type: cell-based; details: dose 30-300 nM, time 18.0 hrs
Procedure, shortened: (§5)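 H1975 cells in RPMI 1640 with 10% serum. Autophagy was read by Western blot as the LC3B II/LC3B I ratio. Serum-free medium and rapamycin served as autophagy-inducing positive controls, and rapamycin was also combined with degrader. Where pretreatment applied, compounds were added for 2 h before a 16 h PROTAC treatment.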

[15] = system: Protein cereblon/Epidermal growth factor receptor (Homo sapiens), P00533+Q96SW2 [L858R,T790M]; test: Protac activity at CRBN/EGFR L858R/T790M mutant in human NCI-H1975 cells assessed as increase in ratio of LC3B2 to LC3B1 at 30 to 300 nM measured after 16 hrs by Western blot assay; type: cell-based; details: dose 30-300 nM; procedure, shortened: as §5
[16] = system: Protein cereblon/Epidermal growth factor receptor (Homo sapiens), P00533+Q96SW2 [L858R,T790M]; test: Protac activity at CRBN/EGFR L858R/T790M mutant in human NCI-H1975 cells assessed as induction of EGFR degradation at 300 nM pretreated for 24 hrs followed by compound washout and subsequent addition of fresh medium by Western blot assay relative to control; type: cell-based; procedure, shortened: as §3
NCI-H1975 [17] = test: Induction of apoptosis in human NCI-H1975 cells expressing EGFR L858R/T790M mutant assessed as increase in number of apoptotic cells measured after 72 hrs by Annexin-V/FITC staining based flow cytometry method; type: functional, cell-based; procedure, shortened: as §4

SMILES	Activity [1]	IC50 (HEK-293T) [nM]	Activity [2]	DC50 [3] [nM]	Activity [4]	Activity [5]	DC50 [6]	Activity (NCI-H1975 [7])	IC50 [8] [nM]	Activity (NCI-H1975 [9])	IC50 (NCI-H1975 [10]) [nM]	IC50 (BaF3) [nM]	Activity [11]	Activity (NCI-H1975 [12])	IC50 (HCC827) [nM]	Activity [13]	Activity [14]	Activity [15]	Activity [16]	Activity (NCI-H1975 [17])
C=CC(=O)Nc1cc2c(Nc3ccc(F)c(Cl)c3)ncnc2cc1OCCCN1CCN(C(=O)CCCCCNc2cccc3c2C(=O)N(C2CCC(=O)NC2=O)C3=O)CC1 (stereo not given)	Active	> 10000	Active	100	inactive	Active	Not Active	Active	45	Active	22.1	71.3	Active	Dose-Dependent Effect	2.12	Dose-Dependent Effect	Active	Active	Active	Active
C=CC(=O)Nc1cc2c(Nc3ccc(F)c(Cl)c3)ncnc2cc1OCCCN1CCN(C(=O)CCCCCCNc2cccc3c2C(=O)N(C2CCC(=O)NC2=O)C3=O)CC1 (stereo not given)	Active	> 10000	Active	30	inactive	Active	Not Active	Active	89.5	Active	26.5	51.3	Active	Dose-Dependent Effect	1.15	Dose-Dependent Effect	Active	Active	Active	Active

— ChEMBL document CHEMBL4825665, “Effective degradation of EGFRL858R+T790M mutant proteins by CRBN-based PROTACs through both proteosome and autophagy/lysosome degradation systems” (Eur J Med Chem, 2021)
